Source: PubChem BioAssay (several laboratories)
This is a sample that favours compounds with a hit; in the whole collection about 4.5% have one here.
RGS4 pot: RGS4 potentiation or activation | HEK293 M3R/inducible RGS4, carbachol calcium flux Fluo4; hits give low values | B-score at 10 µM | 0.92% of 310,000 active | AID 463111;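 active = B-score of the integrated calcium signal more than 4 SD below the library mean, with starting fluorescence not abnormally high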;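 also: negative B-score means reduced calcium response which marks RGS4 activation or potentiation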
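Detection: kinetic calcium fluorescence imaging with Fluo4-AM dye, 2 µM / Material: HEK293 cells with stable M3R and inducible RGS4 / Schedule: recording 10 s baseline at 1 Hz, 100 s post-agonist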
MrgX1 antagonist: human MrgX1 receptor antagonism, primary screen; MRGX1-HEK293 calcium flux, Fluo-4, BAM8-22 antagonism; hits give low values; B-score at 10 µM; 1.3% of 310,000 active; Q96LB2;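 active = calcium-response B-score plate-corrected more than 3 library SD below zero, starting fluorescence within 5 deviations, no agonist response on first addition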;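 also: peak minus trough fluorescence over baseline after final BAM8-22 challenge near maximal dose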
Target sequence (Q96LB2 whole entry, looked up): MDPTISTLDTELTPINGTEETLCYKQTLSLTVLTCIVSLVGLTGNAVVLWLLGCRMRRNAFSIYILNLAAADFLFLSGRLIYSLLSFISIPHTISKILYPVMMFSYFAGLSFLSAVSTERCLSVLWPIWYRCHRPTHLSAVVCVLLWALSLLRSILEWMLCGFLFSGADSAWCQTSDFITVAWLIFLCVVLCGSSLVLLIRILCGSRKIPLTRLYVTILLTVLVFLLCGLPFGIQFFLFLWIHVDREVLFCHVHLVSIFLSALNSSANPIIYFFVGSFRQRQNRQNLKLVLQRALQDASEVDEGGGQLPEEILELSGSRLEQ
PHOSPHO1 block: blocks human PHOSPHO1 phosphatase activity | recombinant PHOSPHO1, absorbance phosphatase assay | Q8TCT1 | 1.1% of 290,000 active | AID 1565 | inhibition, % at 13.3 µM; in the data active = inhibition above about 60%
Target sequence (Q8TCT1 whole entry, looked up): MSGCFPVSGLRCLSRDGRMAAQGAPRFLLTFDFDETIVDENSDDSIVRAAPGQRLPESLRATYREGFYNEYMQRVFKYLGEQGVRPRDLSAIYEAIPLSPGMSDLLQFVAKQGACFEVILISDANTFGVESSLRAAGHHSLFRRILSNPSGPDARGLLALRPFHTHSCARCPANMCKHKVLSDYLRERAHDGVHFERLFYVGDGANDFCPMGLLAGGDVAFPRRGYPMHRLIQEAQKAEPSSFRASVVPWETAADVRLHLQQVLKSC
MrgX1 allo act: human MrgX1 positive allosteric modulation, primary screen; Q96LB2; MrgX1-HEK293, Fluo-4 calcium flux, FDSS; hits give high values; B-score at 10 µM; 0.63% of 310,000 active; AID 588675;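 active = plate-corrected calcium response at least 3 library SD above typical, normal starting fluorescence, not activating the receptor alone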;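 also: compound read alongside a low EC10 to EC30 dose of BAM8-22 agonist; peak minus trough fluorescence over baseline measured at the second addition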
RGS4 block: inhibitors of human RGS4. P49798. HEK293 M3R/RGS4 inducible, Fluo-4 calcium flux; hits give high values; triggered by carbachol at its EC20. B-score at 10 µM. 0.45% of 310,000 active. AID 463165;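 active = B-score, a plate-corrected calcium signal, over three deviations above library mean, with baseline fluorescence within five deviations of library mean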;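 also: RGS4 expression induced by doxycycline in cells with stable M3 receptor; B-score is computed from the integrated fluorescence ratio over baseline after carbachol; higher B-score means a larger calcium signal and so more RGS4 inhibition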
MrgX1 agonist: human MrgX1 receptor agonism, primary screen | 0.44% of 310,000 active | Q96LB2 | B-score at 10 µM | MrgX1-HEK293 cells, Fluo-4 calcium fluorescence, agonist mode; hits give high values;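 active = calcium response B-score plate-corrected fluorescence ratio at least 3 library SD, with starting fluorescence B-score inside 5 SD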
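Material – MrgX1-expressing HEK293 cells · Input – 15,000 cells seeded per well · Dosing – compound as first of three additions · Times – overnight seeding, then 1 h dark dye loading · Measured by – kinetic Fluo-4 NW fluorescence of intracellular calcium · Read-out – B-scored fluorescence response ratio · Benchmarks – positive and negative control wells on each plate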
MrgX1 allo conf: human MrgX1 positive allosteric modulation, re-confirmation | shares compounds with MrgX1 allo act | MrgX1-HEK293, Fluo-4 calcium fluorescence, FDSS | activation (ratio percentage), % at 10 µM | 13% of 1,200 active;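 active = ratio at least 3 SD above the weak peptide control, stable starting fluorescence, no direct agonism earlier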;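 also: compound followed by low BAM8-22 agonist challenge near EC20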
MrgX1 ant reconf: human MrgX1 receptor antagonism, re-confirmation screen; 19% of 2,300 active; remaining BAM8-22 calcium response % of control (hits give low values), % at 10 µM; shares compounds with MrgX1 antagonist; MrgX1-HEK293, BAM8-22 calcium flux, Fluo-4; hits give low values; AID 602420;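 active = remaining agonist calcium response no higher than 100% minus 3 SD of agonist-only control wells, with starting fluorescence near control levels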;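 also: agonist BAM8-22 given at a near maximal EC90 to ECmax level; peak minus minimum fluorescence divided by baseline after agonist addition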
HEK293 Ca flux: activity in parental HEK293 cells lacking MrgX1; AID 624111; fluorescence ratio F(max-min)/F0 at 10 µM; Fluo-4 calcium fluorescence, FDSS; shares compounds with MrgX1 antagonist; 2% of 4,000 active;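 active = duplicate-averaged calcium fluorescence ratio at least three times the standard deviation of buffer wells, a nonspecific response in parental cells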
HEK293 Ca counter: activity in parental HEK293 cells without MrgX1. shares compounds with MrgX1 antagonist. parental HEK293 calcium flux, Fluo-4 fluorescence ratio; hits give high values. fluorescence ratio F(max-min)/F0 at 10 µM. 0.4% of 4,000 active. AID 624114;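 active = calcium fluorescence ratio, averaged over duplicates, at least 3 SD of the buffer-well ratio, meaning a nonspecific response in receptor-free cells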;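 also: untransfected parental HEK293 lacking MrgX1 used as counterscreen for MrgX1 allosteric activators; fluorescence change taken during the second addition on a kinetic imager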
HEK293 Ca cntr2: counter-screen for MrgX1 activators: effect in parental HEK293 cells; AID 624115; Fluo-4 calcium fluorescence (FDSS); hits give high values; 8.7% of 4,000 active; shares compounds with MrgX1 antagonist; fluorescence ratio F(max-min)/F0 at 10 µM;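 active = calcium fluorescence ratio at least three times the spread of buffer wells, meaning a non-specific response in parental cells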
A number is an active result; i = inactive; nt = no result shown.

SMILES	RGS4 pot	MrgX1 antagonist	PHOSPHO1 block	MrgX1 allo act	RGS4 block	MrgX1 agonist	MrgX1 allo conf	HEK293 Ca flux	HEK293 Ca counter	HEK293 Ca cntr2	others
Cc1c(C(C)(C)C)c(C=S)n2ccccc12	i	i	93	8.5	i	i	i	i	i	i
OC1(c2cccc(C(F)(F)F)c2)CCN(CCN2CCCCC2)CC1	i	i	i	i	i	i	nt	nt	nt	nt
COc1ccc(CCNc2nc(-c3ccncc3)cs2)cc1OC	i	-5.1	i	7.3	i	i	i	i	i	i	MrgX1 ant reconf=78%
C=CCNC(=O)c1onc(CSc2cccc(C)c2)c1C(=O)O	i	i	i	i	i	i	nt	nt	nt	nt
CC(=O)c1cccc(NC(=O)c2cccc3ccccc23)c1	i	i	i	i	i	i	nt	nt	nt	nt
CC1(C)Cc2c(C#N)c(N3CCN(C(=O)c4ccco4)CC3)nc(-c3ccco3)c2CS1	i	i	i	i	i	i	nt	nt	nt	nt
O=C(NNC(=O)c1ccccc1C(=O)O)c1ccc(-c2ccccc2)cc1	i	i	i	i	i	i	nt	nt	nt	nt
Brc1ccc(CNc2cc3c(cc2Br)OCCO3)cc1	i	-4.54	i	i	i	i	nt	i	i	i	MrgX1 ant reconf=i
CC(=O)c1nnn(-c2nc(N)nc(N(c3ccccc3)c3ccccc3)n2)c1C	i	i	i	13	i	i	16%	i	i	i
c1ccc(CN2CCN(c3ncnc4c3[nH]c3ccccc34)CC2)cc1	i	-6.07	i	i	i	i	nt	i	i	i	MrgX1 ant reconf=53.1%
Cc1ccc(S(=O)(=O)N(C)C)cc1NC(=O)COC(=O)CCC(=O)c1cccs1	i	i	i	i	i	i	nt	nt	nt	nt
NS(=O)(=O)c1ccc(NC(=O)COc2ncnc3sccc23)cc1	i	i	i	i	i	i	nt	nt	nt	nt
CC(C)C(c1nnnn1C1CCCCC1)N1CCCc2ccccc21 (stereo not drawn)	i	i	i	i	i	i	nt	nt	nt	nt
COc1cc(OC)c(NS(=O)(=O)c2cc(Br)cnc2N)cc1Cl	i	i	i	i	i	i	nt	nt	nt	nt
Cc1nc(N2CCCCC2)c2sc(=S)n(C)c2n1	i	i	i	i	i	i	nt	nt	nt	nt
COc1ccc(NC(=O)/C(C#N)=C\c2ccc(Br)o2)cc1	i	i	i	i	i	i	nt	nt	nt	nt
O=C(OCc1nnc(-c2ccccc2)o1)C1CC(=O)N(Cc2ccco2)C1 (stereo not drawn)	i	-5.04	i	i	i	i	nt	i	i	i	MrgX1 ant reconf=i
Cc1cccc(NC(=O)CSCC(=O)N(CCC(C)C)c2c(N)n(Cc3ccccc3)c(=O)[nH]c2=O)c1	i	i	nt	i	i	i	nt	nt	nt	nt
CCC(C)n1c(NC(=O)c2ccccc2)c(C#N)c2nc3ccccc3nc21 (stereo not drawn)	i	i	i	7.9	i	i	i	i	i	i
CCCCCN1CC(=O)N2C(C)c3[nH]c4ccccc4c3C[C@H]2C1=O (stereo partly drawn)	i	i	i	14	i	i	i	i	i	i
CC(=O)NCCc1nc2cc(NC(=O)COc3ccc(C)cc3)ccc2n1C	i	-6.72	i	i	i	i	nt	i	i	i	MrgX1 ant reconf=i
Cc1ccc(Cc2c(C)nc3nc(SCC(=O)NCCCN4CCOCC4)nn3c2C)cc1	i	i	i	i	i	i	nt	nt	nt	nt
O=C(NCc1cccc(C(F)(F)F)c1)c1ccc(=O)[nH]c1	i	i	i	i	i	i	nt	nt	nt	nt
CCOC(=O)c1sc(Nc2ccccc2Cl)nc1C	i	i	i	13	i	i	i	i	i	i
Cn1c(=NC(=O)C2CC2)sc2cccc(F)c21	i	i	i	11	i	i	i	i	i	i
SMILES	RGS4 pot	MrgX1 antagonist	PHOSPHO1 block	MrgX1 allo act	RGS4 block	MrgX1 agonist	MrgX1 allo conf	HEK293 Ca flux	HEK293 Ca counter	HEK293 Ca cntr2	others
COc1ccc(N2CCN(C(=O)CN(c3cccc(Br)c3)S(C)(=O)=O)CC2)cc1	i	i	i	18	i	i	16%	i	i	i
C#CCOCCOCCOCCNc1nc(N2CCN(C(=O)CCCCCCCCCCNC(=O)Cn3cc(C[C@@H](C)O)nn3)CC2)nc(N2CCN(C(=O)CCCCCCCCCCNC(=O)[C@H](CCCCN)n3cc(C[C@@H](C)CC)nn3)CC2)n1	nt	i	nt	i	nt	i	nt	nt	nt	nt
COc1ccc(OC)c(CN2CCN(C(=O)c3ccc(NS(=O)(=O)c4cccc([N+](=O)[O-])c4)cc3)CC2)c1	i	i	nt	20	i	i	38%	i	i	i
O[C@@H]1CN(Cc2ccc(-n3cccn3)cc2)CC[C@H]1N1CCN(c2ccccc2F)CC1	i	i	i	i	i	i	nt	nt	nt	nt
O=C(c1ccc(Br)o1)N1CCN(C23CC4CC(CC(C4)C2)C3)CC1	i	-5.02	i	i	i	i	nt	i	i	i	MrgX1 ant reconf=i
CCCNC(=O)N1CCC(C(=O)c2cccc(F)c2)CC1	i	-4.86	i	i	i	i	nt	i	i	i	MrgX1 ant reconf=i
CCOCCn1c(CCCO)nc2ccccc21	i	-11	i	i	i	i	nt	i	i	i	MrgX1 ant reconf=i
Cc1ccccc1NS(=O)(=O)c1ccc2[nH]c(=O)[nH]c2c1	i	-5.6	i	i	i	i	nt	i	i	i	MrgX1 ant reconf=i
CC/C(=C\C(=O)c1cccnc1)Nc1ccc(C)c(C)c1	i	i	96	8.7	i	i	i	i	i	i
Cn1c(SC2CCCCC2=O)nnc1-c1ccccc1F (stereo not drawn)	i	i	i	i	i	i	nt	nt	nt	nt
O=[N+]([O-])c1cc(O)c2ncccc2c1	i	i	i	i	i	i	nt	nt	nt	nt
O=C(N/N=C\c1c(O)ccc2ccccc12)c1ccc(S(=O)(=O)N2CCCCC2)cc1	i	i	i	20	i	i	i	0.42	i	65
COc1ccc(CNC(=O)CCN2C(=O)c3ccncc3C2=O)cc1OC	i	i	i	26.7	i	i	13.2%	i	i	i
CCOC(=O)C1=NN(C(=O)c2ccccc2)C(O)(c2ccc(C)cc2)C1 (stereo not drawn)	i	i	i	i	i	i	nt	nt	nt	nt
Cc1ccc(CCNC(=O)Cn2ccc3cc(S(=O)(=O)N4CCCC4)ccc32)cc1	i	i	i	i	i	i	nt	nt	nt	nt
CCOC(=O)c1ccccc1NC(=O)CSc1nc2ccccc2n1CC(=O)N1CCCC1	i	i	i	i	i	i	nt	nt	nt	nt
Cn1c(=O)n(C)c2cc(C(N)=O)ccc21	i	i	i	15	i	i	i	i	i	i
